Test results as given in article PMC7132385 (Antiviral Research, 2007).
Converted amounts (≈) assume the structure as drawn. Like-named read-outs stand apart in the source and are kept apart here.

What was measured:
IBV Beaudette = experiment: Colorimetric MTT antiviral assay, IBV Beaudette; type: cell-based, infectious bronchitis virus; conditions: read-out: EC50 (50% inhibition of virus infection), IBV Beaudette
Procedure, shortened: (§1)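 100 TCID50 of virus was preincubated with graded test compound for 1 h at 37 °C, 5% CO2, added to PBS-DEAE-washed cells for 1 h, then removed, and compound was re-added at the same concentrations in DMEM with 5% FBS. MTT (0.5 mg/ml final) was added for 2 h at day 2 (FCoV 79-1683, FIPV 79-1146) or day 3 (others), then DMSO lysis and OD570. EC50 is 50% protection from CPE.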

Berne virus torovirus = experiment: Colorimetric MTT antiviral assay, Berne virus; type: cell-based, equine torovirus; conditions: read-out: EC50 (50% inhibition of virus infection), Berne virus torovirus
Procedure, shortened: as §1

Equine arteritis virus = experiment: Colorimetric MTT antiviral assay, equine arteritis virus; type: cell-based; conditions: read-out: EC50 (50% inhibition of virus infection), Equine arteritis virus
Procedure, shortened: as §1

MHV-EFLM = experiment: Immunoperoxidase; type: cell-based, mouse hepatitis virus; conditions: read-out: EC50 (50% inhibition of virus infection), MHV-EFLM
Procedure, shortened: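 Murine LR7 fibroblasts expressing the MHV receptor were infected at MOI 0.5 with virus preincubated 1 h at 37 °C with test compound. After 1 h the inoculum was removed, cells were washed, and compound was re-added at the same concentrations. At 6 h cells were fixed in 4% formaldehyde and permeabilised with 70% ethanol. Immunoperoxidase staining used rabbit anti-MHV polyclonal plus HRP swine anti-rabbit. EC50 is the concentration lowering light-microscope infected-cell counts by 50% versus mock.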

[1] = test system: FIPV Black TN406HP (serotype I); experiment: Immunoperoxidase; type: cell-based, feline coronavirus; conditions: read-out: EC50 (50% inhibition of virus infection), FIPV Black TN406HP (serotype I)
Procedure, shortened: (§2)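 FCWF monolayers were given virus (MOI 0.5) that had been preincubated 1 h at 37 °C with test compound, for 1 h after a PBS-DEAE wash, then washed and given compound at the same concentrations. Cells were fixed in 4% formaldehyde for 15 min at 6 h post-infection (16 h for serotype I strain), permeabilised with 70% ethanol, and stained with cat FIP ascitic fluid plus HRP goat anti-cat. EC50 is 50% fewer microscopically counted infected foci than mock-treated cells.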

[2] = test system: FIPV-Δ3abcFL (serotype II); experiment: Immunoperoxidase; type: cell-based, feline coronavirus; conditions: read-out: EC50 (50% inhibition of virus infection), FIPV-Δ3abcFL (serotype II)
Procedure, shortened: as §2

[3] = test system: FCoV 79-1683 (serotype II); experiment: Immunoperoxidase; type: cell-based, feline coronavirus; conditions: read-out: EC50 (50% inhibition of virus infection), FCoV 79-1683 (serotype II)
Procedure, shortened: as §2

[4] = Cytotoxicity MTT assay, LR7 cells; type: cell-based, mouse; conditions: mouse
Procedure, shortened: (§3)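 Cells grown in DMEM with 10% FBS and antibiotics were kept with a range of test compound concentrations for 3 days at 37 °C, 5% CO2. MTT was added to 0.5 mg/ml final for 2 h at 37 °C. Medium was removed and cells were lysed in DMSO (10 min, room temperature, rocking). OD was read at 570 nm. CC50 is the concentration lowering viability of 50% of cells, ± S.D.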

[5] = Cytotoxicity MTT assay, FCWF cells; type: cell-based, feline; conditions: cat, FCWF cells
Procedure, shortened: as §3

[6] = Cytotoxicity MTT assay, Vero cells; type: cell-based, simian; conditions: monkey (simian), Vero cells
Procedure, shortened: as §3

ST cells = experiment: Cytotoxicity MTT assay, ST cells; type: cell-based, porcine; conditions: read-out: CC50 (50% cytotoxicity), ST, 3 days, ± S.D.
Procedure, shortened: as §3

[7] = Cytotoxicity MTT assay, Ederm cells; type: cell-based, equine; conditions: horse, equine dermis (Ederm) cells
Procedure, shortened: as §3

[8] = test system: porcine alveolar macrophages (PAMs); experiment: Cytotoxicity by EMA staining, PAMs; type: cell-based; conditions: read-out: CC50 (50% cytotoxicity), PAMs, 24 h, ± S.D.
[9] = Maximum solubility of the compound; type: physicochemical
[10] = test system: FIPV Black TN406HP (serotype I); experiment: Colorimetric MTT antiviral assay, FIPV Black TN406HP; type: cell-based, feline coronavirus; conditions: read-out: EC50 (50% inhibition of virus infection), FIPV Black TN406HP (serotype I), FCWF cells, 100 TCID50, 3 days, ± S.D.
Procedure, shortened: as §1

[11] = test system: FIPV 79-1146 (serotype II); experiment: Colorimetric MTT antiviral assay, FIPV 79-1146; type: cell-based, feline coronavirus; conditions: read-out: EC50 (50% inhibition of virus infection), FIPV 79-1146 (serotype II), FCWF cells, 100 TCID50, 2 days, ± S.D.
Procedure, shortened: as §1

LR7 cells = experiment: Cytotoxicity MTT assay, LR7 cells; type: cell-based, mouse; conditions: read-out: CC50 (50% cytotoxicity), LR7; MTT assay, 3 days; ± S.D.
Procedure, shortened: as §3

FCWF cells = experiment: Cytotoxicity MTT assay, FCWF cells; type: cell-based, feline; conditions: read-out: CC50 (50% cytotoxicity), FCWF; MTT assay, 3 days; ± S.D.
Procedure, shortened: as §3

retroviruses = conditions: read-out: EC50 against retroviruses; earlier studies; ref Balzarini et al., 1992; cited from earlier work
[12] = test system: FCoV 79-1683 (serotype II); experiment: Colorimetric MTT antiviral assay, FCoV 79-1683; type: cell-based, feline coronavirus; conditions: read-out: EC50 (50% inhibition of virus infection), FCoV 79-1683 (serotype II), FCWF cells, 100 TCID50, 2 days, ± S.D.
Procedure, shortened: as §1

TGEV Purdue = experiment: Colorimetric MTT antiviral assay, TGEV Purdue; type: cell-based, transmissible gastroenteritis virus; conditions: read-out: EC50 (50% inhibition of virus infection), TGEV Purdue, ST cells, 100 TCID50, 3 days, ± S.D.
Procedure, shortened: as §1

PRRSV Lelystad virus = experiment: Immunoperoxidase; type: cell-based, porcine reproductive and respiratory syndrome virus; conditions: IPOX assay; for PRRSV Lelystad virus infection of PAMs reduced to: at 2 μM; for EC50: read-out: EC50 (50% inhibition of virus infection), PRRSV Lelystad virus, PAMs, MOI 1, 10 h post-infection, ± S.D.
Procedure, shortened: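 Primary porcine alveolar macrophages were kept in EMEM with 10% FBS at 37 °C, 5% CO2. Virus at MOI 1 was preincubated 1 h at 37 °C with test compound, then added to cells for 1 h. Cells were washed with FBS-free medium and fixed in −20 °C methanol at 10 h post-infection. Peroxidase was blocked with azide/H2O2. Staining used anti-nucleocapsid MAb P3/27 with HRP anti-mouse. Infected cells were counted by light microscopy against mock-treated cells.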

Vero cells = experiment: Cytotoxicity MTT assay, Vero cells; type: cell-based, simian; conditions: read-out: CC50 (50% cytotoxicity), Vero; MTT assay, 3 days; ± S.D.
Procedure, shortened: as §3

[13] = test system: equine dermis (Ederm) cells; experiment: Cytotoxicity MTT assay, Ederm cells; type: cell-based; conditions: read-out: CC50 (50% cytotoxicity), Ederm; MTT assay, 3 days; ± S.D.
Procedure, shortened: as §3

[14] = MTT assay, Vero cells, 100 TCID50, 3 days, ± S.D.
[15] = MTT assay, Ederm cells, 100 TCID50, 3 days, ± S.D.
[16] = IPOX assay, LR7 cells, MOI 0.5, 6 h post-infection, ± S.D.
[17] = IPOX assay, FCWF cells, MOI 0.5, 16 h post-infection, ± S.D.
[18] = IPOX assay, FCWF cells, MOI 0.5, 6 h post-infection, ± S.D.

Row | Molecule | CC50 (ST cells) [nM] | CC50 [8] [nM] | EC50 [10] [nM] | EC50 [11] [nM] | CC50 (LR7 cells) [nM] | CC50 (FCWF cells) [nM] | EC50 [12] [nM] | EC50 (IBV Beaudette; [14]) [nM] | EC50 (TGEV Purdue) [nM] | EC50 (Berne virus torovirus; [15]) [nM] | EC50 (Equine arteritis virus; [15]) [nM] | EC50 (MHV-EFLM; [16]) [nM] | EC50 [1, 17] [nM] | EC50 [2, 18] [nM] | EC50 [3, 18] [nM] | PRRSV Lelystad virus infection of PAMs reduced to (PRRSV Lelystad virus) [%] | EC50 (PRRSV Lelystad virus) [nM] | CC50 (Vero cells) [nM] | CC50 [13] [nM] | other results
1 | CN[C@@H]1[C@H](O[C@@H]2OC[C@@H](O)[C@H](O)[C@H]2O)[C@@H](O)[C@H](O[C@H]2c3cc(C)c(C(=O)N[C@H](C)C(=O)O)c(O)c3-c3c(cc4c(c3O)C(=O)c3cc(OC)cc(O)c3C4=O)[C@@H]2O)O[C@@H]1C [PRM-A, pradimicin-A, reference compound] | 121000 ± 27600 | 18100 ± 6400 |  |  |  |  |  |  |  |  |  |  |  |  |  |  |  |  |  | EC50 (IBV Beaudette; Avian coronavirus, Vero, 72 h): 2900 ± 2000 nM; EC50 (Berne virus torovirus; Equine torovirus, 72 h): 31000 ± 24000 nM; EC50 (Equine arteritis virus; Equine arteritis virus, 72 h): > 120000 nM; EC50 (MHV-EFLM; Murine coronavirus, LR7, 6 h): 10700 ± 5800 nM; EC50 ([1]; Alphacoronavirus 1, 16 h): 7800 ± 2000 nM; EC50 ([2]; Alphacoronavirus 1, 6 h): > 120000 nM; EC50 ([3]; Alphacoronavirus 1, 6 h): > 120000 nM; CC50 at 3 days [4]: > 120000 nM; CC50 at 3 days [5]: > 120000 nM; CC50 at 3 days [6]: 120000 ± 32400 nM; CC50 at 3 days [7]: > 120000 nM; solubility [9]: 120 µM (≈ 101 µg/mL)
2 | Cymbidium sp. agglutinin [CA] |  |  | 130 ± 2 | 290 ± 110 | > 4000 | 3300 ± 800 |  |  |  |  |  |  |  |  |  |  |  |  |  | EC50 (retroviruses): 3 nM
3 | Galanthus nivalis agglutinin [GNA] | > 2000 | > 2000 | 8 ± 5 | 130 ± 2 | > 2000 | > 2000 | 430 ± 300 | 0.2 ± 0.2 | 4 ± 0.8 | 120 ± 90 | 180 ± 70 | 40 ± 20 | 12 ± 6 | 70 ± 40 | 200 ± 60 | 40 | > 2000 | > 2000 | > 2000 | 
4 | Hippeastrum hybrid agglutinin [HHA] | > 2000 | > 2000 | 7 ± 3 | 100 ± 2 | > 2000 | > 2000 | 110 ± 30 | 0.2 ± 0.2 |  | 70 ± 70 | 130 ± 40 | 70 ± 20 | 4 ± 2 | 30 ± 20 | 60 ± 20 | 40 | > 2000 | > 2000 | 1900 ± 300 | 
5 | cyanovirin-N (protein, UniProt P81180 1-101, looked up) Cyanovirin-N: LGKFSQTCYNSAIQGSVLTSTCERTNGGYNTSSIDLNSVIENVDGSLKWQPSNFIETCRNTQLAGSSELAAECKTRAQQFVSTKINLDDHIANIDGTLKYE |  |  |  |  | > 2000 | 1400 ± 500 |  |  |  |  |  |  |  |  |  |  |  |  |  | 
6 | Urtica dioica agglutinin (protein, UniProt P11218 24-372, looked up) Lectin/endochitinase 1: QRCGSQGGGGTCPALWCCSIWGWCGDSEPYCGRTCENKCWSGERSDHRCGAAVGNPPCGQDRCCSVHGWCGGGNDYCSGSKCQYRCSSSVRGPRVALSGNSTANSIGNVVVTEPLFDQMFSHRKDCPSQGFYSYHSFLVAAESFPAFGTIGDVATRKREVAAFLAHISQATSGERSDVENPHAWGLCHINTTTVTENDFCTSSDWPCAAGKKYSPRGPIQLTHNFNYGLAGQAIGEDLIQNPDLVEKDPIISFKTALWFWMSQHDNKPSCHDIVLNANSAANRIPNKGVIGNIISRAFGHDDFAVRSSSIGFYKRYCDMLGVSYGHDLKYWFDNTPSSEFQRIQMRVAA | 6100 ± 1000 | > 12000 | 23 ± 12 | 240 ± 140 | 9900 ± 4800 | 2200 ± 300 | 110 ± 30 | 50 ± 50 | 80 ± 70 | 250 ± 200 | 390 ± 10 | 530 ± 20 | 20 ± 10 | 140 ± 50 | 170 ± 100 |  | 4800 ± 3200 | 3400 ± 1300 | 9500 ± 3100 | 
